The values below come from ChEMBL document CHEMBL4017520, “Discovery, Structure-Activity Relationship, and Antiparkinsonian Effect of a Potent and Brain-Penetrant Chemical Series of Positive Allosteric Modulators of Metabotropic Glutamate Receptor 4” (J Med Chem, 2017).

The target in series [1] is T1, Metabotropic glutamate receptor 4 (Homo sapiens, UniProt Q14833). Nature of the series: Positive allosteric modulation of recombinant human mGlu4 receptor expressed in HEK293 cells co-expressing chimeric Gi/Gq protein assessed as fold shift in glutamate-induced calcium flux at 3 uM preincubated for 10 mins followed by glutamate addition measured for 3 mins by Fluo4-AM dye based fluorescence assay. It is filed as functional, cell-based. In outline:
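HEK-293 cells transiently co-transfected by electroporation with human mGluR4 and chimeric Gi/Gq (GqTOP) were cultured 24 h, FCS-starved 3 h, then loaded 1 h 30 min with 1 μM Fluo4-AM in HBSS/20 mM HEPES buffer containing probenecid and 0.1% BSA. Compound was added for 10 min, then glutamate (10 or 20 concentrations over 4.5 logs), read 3 min (ex 485/em 525 nm). The fold change in glutamate potency with vs without compound gives the shift.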
In general terms: A change in cytosolic calcium serves as a functional read-out for many receptors and channels.

In series [2] the target is T1, Metabotropic glutamate receptor 4. In words: Positive allosteric modulation of recombinant human mGlu4 receptor expressed in HEK293 cells co-expressing chimeric Gi/Gq assessed as increase in EC20 glutamate-induced calcium flux preincubated for 10 mins followed by glutamate addition measured for 3 mins by Fluo4-AM dye based fluorescence assay relative to control. It is filed as functional, cell-based.

The target of series [3] is Metabotropic glutamate receptor 5 (Homo sapiens) (UniProt P41594). Nature of the series: Activity at human mGlu5 receptor expressed in HEK293 cells co-expressing Gi/Gq assessed as effect on intracellular calcium level up to 10 uM after 10 mins by Fluo4-AM dye based fluorescence assay. It is filed as functional, cell-based. In outline: (§1)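 HEK-293 cells transiently expressing the human mGluR with a promiscuous or chimeric G protein were serum-starved 3 h and loaded 1.5 h with 1 μM Fluo4-AM. Compound alone was added in assay buffer, and calcium fluorescence (ex 485/em 525) was recorded for 10 min as agonist readout.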

Series [4] concerns the target Metabotropic glutamate receptor 2 (Homo sapiens) (UniProt Q14416). Nature of the series: Activity at human mGlu2 receptor expressed in HEK293 cells co-expressing Gi/Gq assessed as effect on intracellular calcium level up to 10 uM after 10 mins by Fluo4-AM dye based fluorescence assay. It is filed as functional, cell-based. In outline: as §1
For series [5], the system named is Mus musculus. Nature of the series: Anti-parkinson's activity in ip dosed C57BL/6 mouse assessed as reversal of haloperidol-induced catalepsy after 40 mins. It is filed as functional, organism-based.
Series [6] relates to Rattus norvegicus. In words: Protection against 6-OHDA induced parkinsonian motor deficit in Sprague-Dawley rat assessed as increase in slow activity at 30 mg/kg, ip after 30 to 120 mins post administration. It is filed as functional, organism-based. In a few lines: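 Adult male Sprague−Dawley rats with bilateral 6-OHDA striatal lesions given compound 30 mg/kg ip or vehicle at T0; spontaneous locomotor activity (active time, slow activity, rearing) counted in 5-min bins versus pre-surgery vehicle; n = 10.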

Series [7] concerns the target Metabotropic glutamate receptor 2 (Homo sapiens) (UniProt Q14416). In words: Activity at human mGlu2 receptor expressed in HEK293 cells co-expressing Gi/Gq assessed as effect on EC20/EC80 glutamate-induced intracellular calcium level up to 10 uM preincubated for 10 mins followed by glutamate addition measured for 3 mins by Fluo4-AM dye based fluorescence assay. It is filed as functional, cell-based. In outline: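 HEK-293 cells were electroporated with the human mGluR plus a promiscuous or chimeric G protein and cultured 24 h, then serum-starved 3 h. Cells were loaded 1.5 h with 1 μM Fluo4-AM in HBSS/HEPES buffer with probenecid and 0.1% BSA. Compound was added for 10 min, then glutamate at EC20 (PAM) or EC80 (NAM), and fluorescence (ex 485/em 525) was read for 3 min.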

Series [8] addresses Metabotropic glutamate receptor 7 (Homo sapiens) (UniProt Q14831). In words: Activity at human mGlu7 receptor expressed in HEK293 cells co-expressing Gi/Gq assessed as effect on LAP4-induced intracellular calcium level up to 10 uM after 10 mins by Fluo4-AM dye based fluorescence assay. It is filed as functional, cell-based. In a few lines:
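Human mGluR7 in transfected HEK293 cells loaded with Fluo4-AM. Compound was added for 10 min, followed by L-AP4 at EC20 or EC80 in place of glutamate, and calcium fluorescence was recorded for 3 min. Results are from at least two or three independent experiments.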

Series [9] is described as follows: Cmax in C57BL/6 mouse at 2 mg/kg, iv administered as single dose by LC-MS/MS analysis. The following applies: in vivo. It is filed as ADME, organism-based. The arrangement: dose 2 mg/kg, route intravenous.
Series [10] deals with Mus musculus. In words: Volume of distribution in C57BL/6 mouse at 2 mg/kg, iv administered as single dose by LC-MS/MS analysis. It is filed as ADME, organism-based. The following applies: in vivo. In outline: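 Single intravenous dose: rats 1 mg/kg, mice 2 mg/kg. Plasma concentration–time data yielded Cmax, t1/2, AUC0−∞, plasma clearance and volume of distribution. Values are mean ±SEM of 3 animals.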

Series [11] can be described thus: Ratio of drug level in Sprague-Dawley rat brain to plasma at 1 mg/kg, iv after 1 hr post dose administered as single dose by LC-MS/MS analysis. It is filed as ADME, organism-based. The following applies: read-out: BPR. In a few lines:
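Single iv dose, 1 mg/kg in rat or 2 mg/kg in mouse; plasma PK parameters derived; brain/plasma ratio taken at 1 h postdose (rat) or 30 min postdose (mouse). Mean of 3 rats; 2 mice for mouse Cmax and brain/plasma.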

Series [12] can be described thus: Cmax in Sprague-Dawley rat plasma at 10 mg/kg, ip administered as single dose by LC-MS/MS analysis. It is filed as ADME, organism-based. On the set-up: dose 10 mg/kg, route intraperitoneal. In outline: (§2)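 Rats dosed ip at 10 or 30 mg/kg. Plasma Cmax, Tmax, half-life and AUC0–inf were determined. Brain concentration was measured 30 min postdose, and brain/plasma ratio was taken at 30 min. Values are the mean (±SEM) of 3 rats.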

Series [13] can be described thus: Cmax in Sprague-Dawley rat plasma at 30 mg/kg, ip administered as single dose by LC-MS/MS analysis. It is filed as ADME, organism-based. The arrangement: dose 30 mg/kg, route intraperitoneal. In a few lines: as §2
The nature of series [14]: Cmax in C57BL/6 mouse plasma at 10 mg/kg, po administered as single dose by LC-MS/MS analysis. It is filed as ADME, organism-based. The arrangement: dose 10 mg/kg, route oral. In outline:
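Mice given 10 mg/kg orally. Plasma Cmax was determined and brain concentration measured at 30 min postdose. Values are the mean (±SEM) of 2 mice.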

A short description of series [15]: Ratio of drug level in Sprague-Dawley rat brain to plasma at 30 mg/kg, ip after 30 mins post dose administered as single dose by LC-MS/MS analysis. It is filed as ADME, organism-based. The following applies: read-out: BPR. In outline: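 Single dose ip (10 or 30 mg/kg, rat) or oral (10 mg/kg, rat or mouse); plasma Cmax, Tmax, half-life, AUC0−inf derived; brain concentration and brain/plasma ratio at 30 min postdose. Mean of 3 rats or 2 mice.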

Series [16] relates to Mus musculus. Nature of the series: Anti-parkinson's activity in C57BL/6 mouse assessed as brain concentration required for reversal of haloperidol-induced catalepsy at 30 mg/kg, ip after 40 mins. It is filed as functional.
Series [17] is described as follows: Plasma concentration in Sprague-Dawley rat at 30 mg/kg, ip after 30 mins. It is filed as ADME, organism-based. In outline:
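Rats dosed 30 mg/kg ip; plasma sampled over time, brain measured at 30 and 60 min; brain/plasma ratio averaged over 30 and 60 min.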

The subject of series [18] is Brain. In words: Fraction unbound in Sprague-Dawley rat brain at 30 mg/kg, ip after 60 mins. The following applies: in vivo, 1 h. It is filed as ADME, organism-based.
Series [19] has as its system Brain. In words: Fraction unbound in Sprague-Dawley rat brain at 30 mg/kg, ip after 240 mins. It is filed as ADME, organism-based. The following applies: in vivo, 4 h.
Series [20] in a line: Ratio of fraction unbound in Sprague-Dawley rat brain at 30 mg/kg, ip after 30 mins to EC50 for rat mGlu4 receptor expressed in HEK293 cells.
Series [21] is described as follows: Ratio of fraction unbound in Sprague-Dawley rat brain at 30 mg/kg, ip after 120 mins to EC50 for rat mGlu4 receptor expressed in HEK293 cells.

Activity calls are given as the source filed them. The calls are words filed in the database; no cut-off is given here.

Chain of Metabotropic glutamate receptor 2 (Homo sapiens) (Q14416 19-872 limits assumed): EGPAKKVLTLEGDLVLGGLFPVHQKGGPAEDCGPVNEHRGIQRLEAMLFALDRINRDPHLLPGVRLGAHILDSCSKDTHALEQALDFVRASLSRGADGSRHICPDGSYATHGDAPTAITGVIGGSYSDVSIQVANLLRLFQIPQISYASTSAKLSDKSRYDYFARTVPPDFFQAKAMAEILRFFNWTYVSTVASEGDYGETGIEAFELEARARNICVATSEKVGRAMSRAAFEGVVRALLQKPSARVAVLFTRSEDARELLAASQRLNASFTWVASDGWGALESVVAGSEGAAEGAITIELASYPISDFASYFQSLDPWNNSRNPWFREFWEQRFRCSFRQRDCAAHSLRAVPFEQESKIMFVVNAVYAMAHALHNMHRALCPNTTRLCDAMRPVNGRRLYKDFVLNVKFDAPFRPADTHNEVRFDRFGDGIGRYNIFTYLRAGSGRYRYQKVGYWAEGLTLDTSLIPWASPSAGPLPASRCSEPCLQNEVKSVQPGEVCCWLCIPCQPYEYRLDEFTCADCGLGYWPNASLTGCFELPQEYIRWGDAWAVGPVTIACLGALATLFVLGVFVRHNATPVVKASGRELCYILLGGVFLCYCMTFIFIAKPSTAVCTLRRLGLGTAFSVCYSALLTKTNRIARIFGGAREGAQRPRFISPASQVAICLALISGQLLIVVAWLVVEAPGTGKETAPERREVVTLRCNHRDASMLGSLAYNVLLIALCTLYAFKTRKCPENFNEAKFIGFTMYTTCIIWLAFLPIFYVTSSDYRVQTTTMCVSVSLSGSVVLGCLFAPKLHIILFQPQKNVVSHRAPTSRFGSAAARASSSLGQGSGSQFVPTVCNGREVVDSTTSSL
T1 sequence (Q14833 whole entry): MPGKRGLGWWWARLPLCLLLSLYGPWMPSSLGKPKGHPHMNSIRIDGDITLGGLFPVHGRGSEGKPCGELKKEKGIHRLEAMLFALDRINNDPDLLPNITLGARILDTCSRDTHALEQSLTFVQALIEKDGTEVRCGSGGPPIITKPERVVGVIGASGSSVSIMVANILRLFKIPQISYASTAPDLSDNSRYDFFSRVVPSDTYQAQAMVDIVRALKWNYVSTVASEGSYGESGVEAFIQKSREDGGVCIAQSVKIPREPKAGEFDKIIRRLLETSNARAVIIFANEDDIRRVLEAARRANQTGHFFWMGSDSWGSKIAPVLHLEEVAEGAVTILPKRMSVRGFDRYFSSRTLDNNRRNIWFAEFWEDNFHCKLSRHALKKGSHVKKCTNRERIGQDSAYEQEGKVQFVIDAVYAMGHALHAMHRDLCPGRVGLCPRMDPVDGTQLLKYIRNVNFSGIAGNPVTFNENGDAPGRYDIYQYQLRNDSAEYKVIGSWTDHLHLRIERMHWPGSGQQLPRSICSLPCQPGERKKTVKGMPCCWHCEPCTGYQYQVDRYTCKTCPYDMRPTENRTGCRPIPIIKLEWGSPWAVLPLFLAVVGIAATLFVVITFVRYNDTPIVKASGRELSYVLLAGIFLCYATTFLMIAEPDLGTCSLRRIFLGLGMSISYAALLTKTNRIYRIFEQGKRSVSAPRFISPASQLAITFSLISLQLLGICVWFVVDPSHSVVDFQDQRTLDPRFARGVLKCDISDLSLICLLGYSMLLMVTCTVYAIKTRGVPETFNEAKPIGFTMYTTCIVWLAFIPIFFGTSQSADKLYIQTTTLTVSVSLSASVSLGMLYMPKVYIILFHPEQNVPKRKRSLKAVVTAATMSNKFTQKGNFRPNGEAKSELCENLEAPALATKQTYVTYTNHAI
Chain of Metabotropic glutamate receptor 7 (Homo sapiens) (Q14831 whole entry): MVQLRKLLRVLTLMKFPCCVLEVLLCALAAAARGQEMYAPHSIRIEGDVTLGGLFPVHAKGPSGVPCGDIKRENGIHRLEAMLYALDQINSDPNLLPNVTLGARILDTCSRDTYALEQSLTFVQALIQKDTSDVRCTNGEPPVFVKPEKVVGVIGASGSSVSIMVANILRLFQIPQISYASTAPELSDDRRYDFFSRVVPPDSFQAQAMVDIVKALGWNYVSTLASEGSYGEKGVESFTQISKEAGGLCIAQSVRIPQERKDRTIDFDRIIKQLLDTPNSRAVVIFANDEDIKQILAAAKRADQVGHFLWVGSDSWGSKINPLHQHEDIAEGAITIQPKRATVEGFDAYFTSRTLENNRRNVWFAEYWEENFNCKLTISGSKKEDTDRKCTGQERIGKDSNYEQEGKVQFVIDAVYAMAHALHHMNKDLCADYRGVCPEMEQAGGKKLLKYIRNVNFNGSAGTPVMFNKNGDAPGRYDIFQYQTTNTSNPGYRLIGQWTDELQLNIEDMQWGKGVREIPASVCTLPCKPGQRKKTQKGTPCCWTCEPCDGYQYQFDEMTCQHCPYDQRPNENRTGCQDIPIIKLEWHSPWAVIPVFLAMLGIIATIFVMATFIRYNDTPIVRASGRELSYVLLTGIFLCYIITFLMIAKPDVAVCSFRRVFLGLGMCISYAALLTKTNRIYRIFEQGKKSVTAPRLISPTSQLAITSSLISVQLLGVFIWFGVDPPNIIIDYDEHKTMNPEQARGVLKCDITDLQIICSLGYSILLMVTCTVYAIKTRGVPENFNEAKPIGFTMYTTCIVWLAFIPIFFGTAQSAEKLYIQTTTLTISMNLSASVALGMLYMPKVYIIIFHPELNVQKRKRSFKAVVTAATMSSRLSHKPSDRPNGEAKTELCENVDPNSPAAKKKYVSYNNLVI
Chain of Metabotropic glutamate receptor 5 (Homo sapiens) (P41594 21-1212 limits assumed): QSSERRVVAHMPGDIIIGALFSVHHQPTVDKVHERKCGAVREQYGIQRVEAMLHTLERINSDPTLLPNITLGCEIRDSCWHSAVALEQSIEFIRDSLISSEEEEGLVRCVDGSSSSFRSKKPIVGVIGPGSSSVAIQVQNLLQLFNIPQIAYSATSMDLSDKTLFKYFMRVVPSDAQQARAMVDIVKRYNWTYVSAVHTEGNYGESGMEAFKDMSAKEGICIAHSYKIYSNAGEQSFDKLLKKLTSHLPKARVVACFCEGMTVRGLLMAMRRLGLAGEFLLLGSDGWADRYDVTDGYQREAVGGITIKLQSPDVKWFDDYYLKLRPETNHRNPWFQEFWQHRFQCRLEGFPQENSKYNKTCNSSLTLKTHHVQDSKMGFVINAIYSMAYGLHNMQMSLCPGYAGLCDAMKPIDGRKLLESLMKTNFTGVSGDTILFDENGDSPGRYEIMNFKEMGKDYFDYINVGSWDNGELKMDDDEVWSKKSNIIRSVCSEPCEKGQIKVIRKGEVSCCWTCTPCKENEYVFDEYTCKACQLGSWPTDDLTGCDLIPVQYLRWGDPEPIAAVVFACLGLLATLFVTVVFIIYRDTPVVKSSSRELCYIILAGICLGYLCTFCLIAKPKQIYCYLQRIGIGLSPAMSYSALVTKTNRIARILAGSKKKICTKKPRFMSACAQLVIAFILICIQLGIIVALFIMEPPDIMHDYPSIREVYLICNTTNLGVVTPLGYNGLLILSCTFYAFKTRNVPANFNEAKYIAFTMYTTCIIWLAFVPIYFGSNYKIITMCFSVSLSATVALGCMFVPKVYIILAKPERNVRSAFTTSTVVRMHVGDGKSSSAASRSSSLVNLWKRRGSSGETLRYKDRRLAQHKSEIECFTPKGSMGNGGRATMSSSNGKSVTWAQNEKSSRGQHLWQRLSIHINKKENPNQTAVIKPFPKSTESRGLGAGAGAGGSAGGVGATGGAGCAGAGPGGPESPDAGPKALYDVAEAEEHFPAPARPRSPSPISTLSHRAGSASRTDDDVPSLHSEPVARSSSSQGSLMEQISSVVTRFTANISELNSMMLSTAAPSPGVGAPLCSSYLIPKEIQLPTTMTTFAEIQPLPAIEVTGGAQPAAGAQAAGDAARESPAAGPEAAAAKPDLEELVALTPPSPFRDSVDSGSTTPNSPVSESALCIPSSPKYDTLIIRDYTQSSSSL

A word on the Emax: it is the maximal effect, on the per cent scale that the assay sets. For `O/N=c1\cc(-c2cc3cccn3cn2)oc2ccc(OCCN3CCOCC3)cc12` [listing 1 of 2 here], the fold change (FC) in series [1] stood at 10. In addition, in [2], the Emax was 77%. Moreover, the result in series [3], in [4], in series [7] and in series [8] was inactive. Further, the Activity entry in [5] is “Dose-dependent effect”. Moreover, the result in series [6] was Active.

By Cmax is commonly meant the highest concentration seen after dosing. As usually defined, the Vd is a proportionality between amount in the body and measured concentration, not a real space. The low end stands for little distribution into tissue, the high end for wide distribution into tissue. Turning to `O/N=c1\cc(-c2cc3cccn3cn2)oc2ccc(OCCN3CCOCC3)cc12` [listing 2 of 2 here], the Cmax in [9] stood at 753 ng/mL; in series [12], 1500 ng/mL; in series [13], 9320 ng/mL; in series [14], 229 ng/mL. Further, the Vd in series [10] is 6 L/kg. Besides, the Kp at 1 h in [11] amounted to 3.3. Moreover, the Kp at 0.5 h in series [15] was found to be 3.1. The fEC50 in series [16] was determined as 5 nM. The same compound came in with a concentration at 0.5 h in series [17] of 7400 ng/mL. In addition, the “Drug uptake(free)” value came out at 91 ng/g in series [18] and 2 ng/g in series [19]. The Ratio is 14.5 in series [20] and 1.1 in [21].
